Results taken from ChEMBL document CHEMBL4342471, “Discovery of Thieno[2,3-d]pyrimidine-Based Hydroxamic Acid Derivatives as Bromodomain-Containing Protein 4/Histone Deacetylase Dual Inhibitors Induce Autophagic Cell Death in Colorectal Carcinoma Cells” (J Med Chem, 2020).
Active and inactive are the calls of the source. The rule behind the calls is not given here.

Experiments:
DLD-1 = test: Antiproliferative activity against human DLD1 cells assessed as reduction in cell viability measured after 24 to 48 hrs by MTT assay; type: functional, cell-based
HCT-116 [1] = test: Effect on histone H3 expression level in human HCT116 cells measured after 24 hrs by Western blot analysis; type: functional, cell-based
HCT-116 [2] = test: Antiproliferative activity against human HCT116 cells assessed as reduction in cell viability measured after 24 to 48 hrs by MTT assay; type: functional, cell-based
SW-620 = test: Antiproliferative activity against human SW620 cells assessed as reduction in cell viability measured after 24 to 48 hrs by MTT assay; type: functional, cell-based
HCT-116 [3] = test: Decrease in BRD4 expression in human HCT116 cells incubated for 24 hrs by western blot analysis; type: functional, cell-based
[4] = target: T1, Protein deacetylase HDAC6 (Homo sapiens, UniProt Q9UBN7); test: Inhibition of HDAC6 (unknown origin) using biotinylated histone H3 KAc peptide (1 to 21 residues) as substrate by HTRF assay
T1 sequence (Q9UBN7 whole entry): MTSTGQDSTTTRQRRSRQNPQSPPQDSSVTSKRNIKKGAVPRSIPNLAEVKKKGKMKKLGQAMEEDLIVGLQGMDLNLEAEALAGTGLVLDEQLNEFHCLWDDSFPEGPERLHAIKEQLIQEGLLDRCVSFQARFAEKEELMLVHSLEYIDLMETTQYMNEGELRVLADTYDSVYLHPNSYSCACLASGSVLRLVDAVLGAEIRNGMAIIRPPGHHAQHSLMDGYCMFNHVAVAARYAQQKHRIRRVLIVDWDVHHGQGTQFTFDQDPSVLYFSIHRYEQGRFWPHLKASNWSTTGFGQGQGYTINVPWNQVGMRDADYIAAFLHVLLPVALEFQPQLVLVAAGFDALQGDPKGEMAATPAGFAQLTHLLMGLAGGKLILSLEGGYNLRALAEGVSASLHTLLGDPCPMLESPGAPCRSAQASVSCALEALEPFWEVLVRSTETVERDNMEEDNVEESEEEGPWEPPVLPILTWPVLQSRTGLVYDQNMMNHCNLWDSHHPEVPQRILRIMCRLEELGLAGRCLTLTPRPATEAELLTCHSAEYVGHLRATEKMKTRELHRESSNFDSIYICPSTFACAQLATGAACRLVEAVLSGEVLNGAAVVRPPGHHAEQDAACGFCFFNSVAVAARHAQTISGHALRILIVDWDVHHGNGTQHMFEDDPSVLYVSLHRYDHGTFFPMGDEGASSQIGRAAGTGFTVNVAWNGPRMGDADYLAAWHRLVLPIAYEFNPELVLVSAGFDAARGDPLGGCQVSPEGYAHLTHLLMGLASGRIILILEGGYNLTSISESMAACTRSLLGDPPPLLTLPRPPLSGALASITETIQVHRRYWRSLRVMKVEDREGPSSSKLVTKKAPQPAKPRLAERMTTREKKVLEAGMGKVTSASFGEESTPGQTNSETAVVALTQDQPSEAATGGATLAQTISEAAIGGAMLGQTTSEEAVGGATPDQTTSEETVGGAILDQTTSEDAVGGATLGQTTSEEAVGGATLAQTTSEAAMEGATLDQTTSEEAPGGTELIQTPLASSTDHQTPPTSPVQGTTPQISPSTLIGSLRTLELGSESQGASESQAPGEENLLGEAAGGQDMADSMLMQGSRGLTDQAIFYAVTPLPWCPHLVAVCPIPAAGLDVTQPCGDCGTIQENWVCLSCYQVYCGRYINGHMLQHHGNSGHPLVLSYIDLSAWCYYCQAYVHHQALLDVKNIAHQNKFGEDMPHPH

Histone deacetylase 2 = Histone deacetylase 2 (Homo sapiens, UniProt Q92769)
Chain of Histone deacetylase 2 (Q92769 whole entry, the tested form may be a part): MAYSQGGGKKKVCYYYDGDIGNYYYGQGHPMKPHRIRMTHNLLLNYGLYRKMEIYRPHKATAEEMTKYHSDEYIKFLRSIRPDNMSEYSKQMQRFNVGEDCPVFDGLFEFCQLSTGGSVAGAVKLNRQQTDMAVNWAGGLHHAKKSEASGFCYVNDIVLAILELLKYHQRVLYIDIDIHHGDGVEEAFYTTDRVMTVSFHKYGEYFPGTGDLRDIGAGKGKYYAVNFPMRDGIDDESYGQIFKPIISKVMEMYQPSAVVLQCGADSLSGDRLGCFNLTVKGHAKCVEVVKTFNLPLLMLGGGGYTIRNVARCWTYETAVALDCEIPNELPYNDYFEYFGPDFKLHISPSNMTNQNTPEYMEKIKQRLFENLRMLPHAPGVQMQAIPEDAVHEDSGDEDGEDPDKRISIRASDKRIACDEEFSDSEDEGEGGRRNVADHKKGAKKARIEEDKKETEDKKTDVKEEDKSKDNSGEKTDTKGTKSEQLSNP

Histone deacetylase 7 = target: T2, Histone deacetylase 7 (Homo sapiens, UniProt Q8WUI4); test: Inhibition of HDAC7 (unknown origin) using biotinylated histone H3 KAc peptide (1 to 21 residues) as substrate by HTRF assay
T2 sequence (Q8WUI4 whole entry): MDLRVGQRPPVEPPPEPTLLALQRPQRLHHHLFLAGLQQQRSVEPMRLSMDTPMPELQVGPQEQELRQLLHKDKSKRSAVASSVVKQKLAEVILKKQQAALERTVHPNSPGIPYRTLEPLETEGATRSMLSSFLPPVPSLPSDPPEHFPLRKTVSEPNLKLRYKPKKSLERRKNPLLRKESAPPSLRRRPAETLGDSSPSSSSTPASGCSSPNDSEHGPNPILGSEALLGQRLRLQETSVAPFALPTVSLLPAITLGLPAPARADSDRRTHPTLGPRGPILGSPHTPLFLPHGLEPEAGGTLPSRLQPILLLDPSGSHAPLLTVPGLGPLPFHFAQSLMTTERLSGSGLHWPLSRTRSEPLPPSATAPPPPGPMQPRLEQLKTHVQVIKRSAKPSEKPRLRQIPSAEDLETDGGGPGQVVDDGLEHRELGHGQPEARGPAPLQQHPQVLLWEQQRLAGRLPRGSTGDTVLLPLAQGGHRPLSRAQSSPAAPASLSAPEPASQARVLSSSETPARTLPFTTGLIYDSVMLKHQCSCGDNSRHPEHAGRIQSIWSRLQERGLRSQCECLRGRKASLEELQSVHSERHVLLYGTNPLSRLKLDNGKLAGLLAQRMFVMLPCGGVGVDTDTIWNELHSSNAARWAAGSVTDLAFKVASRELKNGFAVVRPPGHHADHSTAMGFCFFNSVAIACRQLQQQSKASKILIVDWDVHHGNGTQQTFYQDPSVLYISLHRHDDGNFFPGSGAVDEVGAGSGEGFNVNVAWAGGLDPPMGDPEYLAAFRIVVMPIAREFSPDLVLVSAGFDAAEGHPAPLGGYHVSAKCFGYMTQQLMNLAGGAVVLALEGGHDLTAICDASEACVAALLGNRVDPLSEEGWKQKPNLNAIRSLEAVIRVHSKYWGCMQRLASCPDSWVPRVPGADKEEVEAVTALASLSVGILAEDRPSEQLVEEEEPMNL

[5] = target: T3, Bromodomain-containing protein 4 (Homo sapiens, UniProt O60885); test: Inhibition of GST-tagged BRD4 bromodomain (unknown origin) using biotinylated histone H4KAc peptide (1 to 21 residues) as substrate by HTRF assay
Mus musculus [6] = test: Increase in LIFR expression in tumor tissue of BALB/cAnNCrl mouse xenografted with human HCT116 cells at 30 mg/kg, po administered on day 1 to day 19 measured on day 19 by immunohistochemical analysis; type: functional, organism-based
Summary of the method: (§1)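 HCT-116 xenograft mice were dosed orally at 15 or 30 mg/kg, or 30 mg/kg for reference agents, for 19 days, with vehicle or saline controls. Tumor sections were stained for Ki-67, c-Myc, Ac-H3, BRD4, LC3-II, LIFR and p-STAT3 by immunohistochemistry, and TUNEL staining was used as the apoptosis marker.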

Mus musculus [7] = test: Increase in phosphorylated STAT3 expression in tumor tissue of BALB/cAnNCrl mouse xenografted with human HCT116 cells at 30 mg/kg, po administered on day 1 to day 19 measured on day 19 by immunohistochemical analysis; type: functional, organism-based; summary of the method: as §1
[8] = target: T3, Bromodomain-containing protein 4; test: Inhibition of BRD4 in human HCT116 cells assessed as induction of autophagy by measuring LC3-I cleavage to LC3-II at 2 uM measured after 24 hrs by Western blot analysis; type: cell-based
Summary of the method: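 HCT-116 cells were treated for 24 hours with 0.5 μM, 2.0 μM or 10 μM agents. LC3 (LC3-I to LC3-II conversion) and p62 were then detected by western blot.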

Mus musculus [9] = test: Induction of autophagy in BALB/cAnNCrl mouse xenografted with human HCT116 cells assessed as increase in LC3-II level in tumor tissue at 30 mg/kg, po administered on day 1 to day 19 measured on day 19 by immunohistochemical analysis; type: functional, organism-based; summary of the method: as §1
[10] = target: T3, Bromodomain-containing protein 4; test: Inhibition of BRD4 in human HCT116 cells assessed as activation of IL6-JAK-STAT signaling pathway by measuring increase in OSM mRNA level at 2 uM after 24 hrs by RT-PCR analysis; type: cell-based
Summary of the method: (§2)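 HCT-116 cells were incubated for 24 hours with the test agents at 0.5, 2.0 or 10 μM. IL6, OSM, LIF and CTF1 mRNA levels were then measured.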

[11] = target: T3, Bromodomain-containing protein 4; test: Inhibition of BRD4 in human HCT116 cells assessed as activation of IL6-JAK-STAT signaling pathway by measuring increase in CTF1 mRNA level at 2 uM after 24 hrs by RT-PCR analysis; type: cell-based; summary of the method: as §2
[12] = target: T3, Bromodomain-containing protein 4; test: Inhibition of BRD4 in human HCT116 cells assessed as activation of IL6-JAK-STAT signaling pathway by measuring increase in LIF mRNA level at 2 uM after 24 hrs by RT-PCR analysis; type: cell-based; summary of the method: as §2
[13] = target: T3, Bromodomain-containing protein 4; test: Inhibition of BRD4 in human HCT116 cells assessed as activation of IL6-JAK-STAT signaling pathway by measuring increase in IL6 mRNA level at 2 uM after 24 hrs by RT-PCR analysis; type: cell-based; summary of the method: as §2
[14] = target: T3, Bromodomain-containing protein 4; test: Inhibition of BRD4 in human HCT116 cells assessed as induction of autophagy by measuring p62 degradation at 2 uM measured after 24 hrs by Western blot analysis; type: cell-based
Summary of the method: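 HCT-116 cells incubated 24 h with test agent at 2.0 µM, alongside 0.5 µM and 10 µM comparator treatments; LC3 and p62 protein detected by western blot.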

Structure (SMILES): COc1cc(OC)c2c(=O)[nH]c(-c3cc(C)c(OCCO)c(C)c3)nc2c1 [APABETALONE]
- IC50 (DLD-1): > 10 µM
- Activity (HCT-116 [1]): inactive
- IC50 (HCT-116 [2]): 12.8 µM
- IC50 (SW-620): > 10 µM
- inhibition (HCT-116 [3]): Active

Structure (SMILES): Cc1cc(-c2nc3sc4c(c3c(=O)[nH]2)CCN(C)C4)cc(C)c1OCc1cccc(C(=O)Nc2ccccc2N)c1
- IC50 (DLD-1): > 10 µM
- IC50 [4]: > 10 µM
- IC50 (HCT-116 [2]): 4.53 µM
- IC50 (Histone deacetylase 2): 0.86 µM
- IC50 (Histone deacetylase 7): > 10 µM
- IC50 (SW-620): > 10 µM
- IC50 [5]: 3.48 µM

Structure (SMILES): O=C(CCCCCCC(=O)Nc1ccccc1)NO
- Activity (Mus musculus [6]): Active
- Activity (HCT-116 [1]): inactive
- Activity (Mus musculus [7]): Active

Structure (SMILES): Cc1cc(-c2nc3sc4c(c3c(=O)[nH]2)CCN(C)C4)cc(C)c1O
- inhibition [8]: Active
- Activity (Mus musculus [9]): Active
- inhibition [10]: inactive
- inhibition [11]: inactive
- IC50 (HCT-116 [2]): 1.33 µM
- inhibition [12]: inactive
- inhibition [13]: inactive
- inhibition [14]: Active
- IC50 [5]: 0.85 µM
